{"source": "ChEMBL document CHEMBL1909516", "about": "“Synthesis of 9-substituted 2,3,4,9-tetrahydro-1H-carbazole derivatives and evaluation of their anti-prion activity in TSE-infected cells” (Eur J Med Chem, 2011)", "key": {"GT1-7 [1]": {"system": "GT1-7", "assay": "Antiprion activity in human transmissible spongiform encephalopathies agent Fukuoka-1 prion infected mouse GT1-7 cells assessed as inhibition of proteinase K-resistant PrPres accumulation at […] after 3 days by Western blotting analysis", "assay_type": "cell-based", "how_it_was_run": "(§1)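 GT1-7 mouse neuronal cells persistently infected with Fukuoka-1 agent, grown in DMEM with 10% FBS and penicillin G at 37 °C, 5% CO2. Seeded 3 × 10⁵ cells/well; 15 h later given compound diluted from 10 mM DMSO stock (control 0.1% DMSO). Lysate adjusted to 1 mg/mL protein, proteinase K 30 min 37 °C, pelleted, SDS-PAGE, anti-PrP M-20 Western blot. IC50 = 50% PrPres inhibition.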"}, "[2]": {"assay": "Cytotoxicity against human transmissible spongiform encephalopathies agent Fukuoka-1 prion infected mouse GT1-7 cells at 10 uM after 3 days", "assay_type": "cell-based", "settings": "gt1-7, 72 h"}, "GT1-7 [3]": {"system": "GT1-7", "assay": "Antiprion activity in human transmissible spongiform encephalopathies agent Fukuoka-1 prion infected in mouse GT1-7 cells assessed as inhibition of proteinase K-resistant PrPres accumulation at 5 uM after 3 days by Western blot analysis relative to control", "assay_type": "cell-based", "how_it_was_run": "as §1"}, "[4]": {"assay": "Antiprion activity in human transmissible spongiform encephalopathies agent Fukuoka-1 prion infected mouse GT1-7 cells assessed as inhibition of proteinase K-resistant PrPres accumulation after 3 days by Western blot analysis", "assay_type": "cell-based", "settings": "GT1-7, 72 h", "how_it_was_run": "as §1"}, "GT1-7 [5]": {"system": "GT1-7", "assay": "Ratio of compound IC50 over GJP14 IC50 for human transmissible spongiform encephalopathies agent Fukuoka-1 prion infected in mouse GT1-7 cells", "assay_type": "cell-based"}, "GT1-7 [6]": {"system": "GT1-7", "assay": "Antiprion activity in human transmissible spongiform encephalopathies agent Fukuoka-1 prion infected mouse GT1-7 cells assessed as inhibition of PrPC expression at 5 uM after 3 days absence of proteinase K digestion", "assay_type": "cell-based", "how_it_was_run": "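GT1-7 cells persistently infected with Fukuoka-1 agent, seeded 3 × 10⁵ cells/well. Compound from 10 mM DMSO stock added 15 h after seeding (vehicle 0.1% DMSO). Lysates adjusted to 1 mg/mL total protein (BCA). Run without proteinase K digestion, so PrPC is read by Western blot with M-20 anti-PrP antibody.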"}, "Mus musculus": {"species_on_record": "Mus musculus", "assay": "Antiprion activity in scrapie infected mouse ScN2a-3-Ch cells assessed as inhibition of proteinase K-resistant PrPres accumulation at 5 uM after 3 days by Western blot analysis relative to control", "how_it_was_run": "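Scrapie-infected ScN2a-3-Ch cells seeded at about 1 × 10⁵ cells/well and handled as in the GT1-7 assay. Compound diluted from 10 mM DMSO stock, with 0.1% DMSO control. Lysate protein adjusted to 1 mg/mL, then proteinase K digestion 30 min at 37 °C. Pellet analysed by Western blot for PrPres, expressed relative to control.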"}}, "note": "Activity calls are given as the source filed them. No cut-off for these calls is given here."}
{"smiles": "OC(CN1CCCCC1)Cn1c2ccccc2c2ccccc21", "note": "(centres undefined)", "values": [{"measurement": "inhibition", "setting": "GT1-7 [1]", "result": "Active"}]}
{"smiles": "OC(CNCc1ccccn1)Cn1c2c(c3ccccc31)CCCC2", "note": "(centres undefined)", "values": [{"measurement": "inhibition", "setting": "GT1-7 [1]", "result": "Active"}]}
{"smiles": "CC(C)(NCC(O)Cn1c2c(c3ccccc31)CCCC2)c1ccccc1", "note": "(centres undefined)", "values": [{"measurement": "Activity", "setting": "[2]", "result": "Toxic"}, {"measurement": "inhibition", "setting": "GT1-7 [3]", "result": 34, "unit": "%"}]}
{"smiles": "CCCCNCC(O)Cn1c2c(c3ccccc31)CCCC2", "note": "(centres undefined)", "values": [{"measurement": "inhibition", "setting": "GT1-7 [1]", "result": "Active"}]}
{"smiles": "OC(CNCc1ccc(F)cc1F)Cn1c2c(c3ccccc31)CCCC2", "note": "(centres undefined)", "values": [{"measurement": "inhibition", "setting": "GT1-7 [1]", "result": "Active"}]}
{"smiles": "OC(CN1CCCCC1)Cn1ccc2ccccc21", "note": "(centres undefined)", "values": [{"measurement": "inhibition", "setting": "GT1-7 [1]", "result": "inactive"}]}
{"smiles": "OC(CNCc1cccc2ccccc12)Cn1c2c(c3ccccc31)CCCC2", "note": "(centres undefined)", "values": [{"measurement": "inhibition", "setting": "GT1-7 [1]", "result": "Active"}]}
{"smiles": "OC(CNCc1cccc(Br)c1)Cn1c2c(c3ccccc31)CCCC2", "note": "(centres undefined)", "values": [{"measurement": "inhibition", "setting": "GT1-7 [1]", "result": "Active"}]}
{"smiles": "OC(CNCc1ccc(F)cc1)Cn1c2c(c3ccccc31)CCCC2", "note": "(centres undefined)", "values": [{"measurement": "inhibition", "setting": "GT1-7 [1]", "result": "Active"}]}
{"smiles": "O[C@@H](CNCc1ccccc1F)Cn1c2c(c3ccccc31)CCCC2", "values": [{"measurement": "IC50", "setting": "[4]", "result": 1110, "unit": "nM"}, {"measurement": "Ratio IC50", "setting": "GT1-7 [5]", "result": 8}, {"measurement": "inhibition", "setting": "GT1-7 [6]", "result": "inactive"}, {"measurement": "inhibition", "setting": "Mus musculus", "result": "Active"}]}
{"smiles": "OC(CNCc1ccc(Br)cc1)Cn1c2c(c3ccccc31)CCCC2", "note": "(centres undefined)", "values": [{"measurement": "Activity", "setting": "[2]", "result": "Toxic"}, {"measurement": "inhibition", "setting": "GT1-7 [3]", "result": 25, "unit": "%"}]}
{"smiles": "OC(CNCc1cccc(Cl)c1)Cn1c2c(c3ccccc31)CCCC2", "note": "(centres undefined)", "values": [{"measurement": "inhibition", "setting": "GT1-7 [1]", "result": "Active"}]}
{"smiles": "COc1cccc(CNCC(O)Cn2c3c(c4ccccc42)CCCC3)c1", "note": "(centres undefined)", "values": [{"measurement": "Activity", "setting": "[2]", "result": "Toxic"}, {"measurement": "inhibition", "setting": "GT1-7 [3]", "result": 21, "unit": "%"}]}
{"smiles": "OC(CNCc1cccnc1)Cn1c2c(c3ccccc31)CCCC2", "note": "(centres undefined)", "values": [{"measurement": "inhibition", "setting": "GT1-7 [1]", "result": "Active"}]}
{"smiles": "OC(CN1CCOCC1)Cn1c2c(c3ccccc31)CCCC2", "note": "(centres undefined)", "values": [{"measurement": "inhibition", "setting": "GT1-7 [1]", "result": "Active"}]}
{"smiles": "OC(CNCc1ccccc1Br)Cn1c2c(c3ccccc31)CCCC2", "note": "(centres undefined)", "values": [{"measurement": "inhibition", "setting": "GT1-7 [1]", "result": "Active"}]}
{"smiles": "OC(CNCc1ccccc1C(F)(F)F)Cn1c2c(c3ccccc31)CCCC2", "note": "(centres undefined)", "values": [{"measurement": "inhibition", "setting": "GT1-7 [1]", "result": "Active"}]}
{"smiles": "COc1ccccc1CNCC(O)Cn1c2c(c3ccccc31)CCCC2", "note": "(centres undefined)", "values": [{"measurement": "inhibition", "setting": "GT1-7 [1]", "result": "Active"}]}
{"smiles": "c1ccc2c3c([nH]c2c1)CCCC3", "values": [{"measurement": "inhibition", "setting": "GT1-7 [1]", "result": "inactive"}]}
{"smiles": "OC(CNCc1ccc(Cl)cc1)Cn1c2c(c3ccccc31)CCCC2", "note": "(centres undefined)", "values": [{"measurement": "Activity", "setting": "[2]", "result": "Toxic"}, {"measurement": "inhibition", "setting": "GT1-7 [3]", "result": 18, "unit": "%"}]}
{"smiles": "OC(CNCc1cccc(F)c1)Cn1c2c(c3ccccc31)CCCC2", "note": "(centres undefined)", "values": [{"measurement": "inhibition", "setting": "GT1-7 [1]", "result": "Active"}]}
{"smiles": "OC(CN1CCCCC1)Cn1c2c(c3ccccc31)CCCC2", "note": "(centres undefined)", "values": [{"measurement": "inhibition", "setting": "GT1-7 [1]", "result": "Active"}]}
{"smiles": "O=C(CN1CCCC1)Nc1ccc(Cc2ccc(NC(=O)CN3CCCC3)cc2)cc1", "values": [{"measurement": "IC50", "setting": "[4]", "result": 1400, "unit": "nM"}, {"measurement": "inhibition", "setting": "GT1-7 [3]", "result": 34, "unit": "%"}]}
{"smiles": "OC(CNCc1ccccc1Cl)Cn1c2c(c3ccccc31)CCCC2", "note": "(centres undefined)", "values": [{"measurement": "inhibition", "setting": "GT1-7 [1]", "result": "Active"}]}
{"smiles": "OC(CNCc1c(Cl)cccc1Cl)Cn1c2c(c3ccccc31)CCCC2", "note": "(centres undefined)", "values": [{"measurement": "inhibition", "setting": "GT1-7 [1]", "result": "Active"}]}
{"smiles": "OC(CNCc1cc(F)ccc1F)Cn1c2c(c3ccccc31)CCCC2", "note": "(centres undefined)", "values": [{"measurement": "inhibition", "setting": "GT1-7 [1]", "result": "Active"}]}
{"smiles": "O[C@H](CNCc1ccccc1F)Cn1c2c(c3ccccc31)CCCC2", "values": [{"measurement": "IC50", "setting": "[4]", "result": 2230, "unit": "nM"}]}
{"smiles": "COc1ccc(CNCC(O)Cn2c3c(c4ccccc42)CCCC3)cc1", "note": "(centres undefined)", "values": [{"measurement": "Activity", "setting": "[2]", "result": "Toxic"}, {"measurement": "inhibition", "setting": "GT1-7 [3]", "result": 23, "unit": "%"}]}
{"smiles": "OC(CNC1CCCC1)Cn1c2c(c3ccccc31)CCCC2", "note": "(centres undefined)", "values": [{"measurement": "inhibition", "setting": "GT1-7 [1]", "result": "Active"}]}
{"smiles": "OC(CN1CCCCC1)Cn1cccc1", "note": "(centres undefined)", "values": [{"measurement": "inhibition", "setting": "GT1-7 [1]", "result": "inactive"}]}
{"smiles": "OC(CNCc1cccc(C(F)(F)F)c1)Cn1c2c(c3ccccc31)CCCC2", "note": "(centres undefined)", "values": [{"measurement": "Activity", "setting": "[2]", "result": "Toxic"}, {"measurement": "inhibition", "setting": "GT1-7 [3]", "result": 40, "unit": "%"}]}
{"smiles": "OC(CN1CCCCC1)Cn1ccc2c1CCCC2", "note": "(centres undefined)", "values": [{"measurement": "inhibition", "setting": "GT1-7 [1]", "result": "inactive"}]}
{"smiles": "OC(CNCc1ccccc1F)Cn1c2c(c3ccccc31)CCCC2", "note": "(centres undefined)", "values": [{"measurement": "inhibition", "setting": "GT1-7 [1]", "result": "Active"}]}
{"smiles": "OC(CNCc1c(F)cccc1F)Cn1c2c(c3ccccc31)CCCC2", "note": "(centres undefined)", "values": [{"measurement": "inhibition", "setting": "GT1-7 [1]", "result": "Active"}]}
{"smiles": "OC(CNc1ccccc1)Cn1c2c(c3ccccc31)CCCC2", "note": "(centres undefined)", "values": [{"measurement": "inhibition", "setting": "GT1-7 [1]", "result": "inactive"}]}
{"smiles": "OC(CNCc1ccc(C(F)(F)F)cc1)Cn1c2c(c3ccccc31)CCCC2", "note": "(centres undefined)", "values": [{"measurement": "inhibition", "setting": "GT1-7 [1]", "result": "Active"}]}
{"smiles": "OC(CNCc1ccncc1)Cn1c2c(c3ccccc31)CCCC2", "note": "(centres undefined)", "values": [{"measurement": "inhibition", "setting": "GT1-7 [1]", "result": "Active"}]}
{"smiles": "Cc1ccc(CNCC(O)Cn2c3c(c4ccccc42)CCCC3)cc1", "note": "(centres undefined)", "values": [{"measurement": "Activity", "setting": "[2]", "result": "Toxic"}, {"measurement": "inhibition", "setting": "GT1-7 [3]", "result": 32, "unit": "%"}]}
{"smiles": "Cc1ccc2c(c1)c1c(n2CC(O)CN2CCCCC2)C(=O)CCC1", "note": "(centres undefined)", "values": [{"measurement": "IC50", "setting": "[4]", "result": 8540, "unit": "nM"}]}
{"smiles": "Cc1cccc(CNCC(O)Cn2c3c(c4ccccc42)CCCC3)c1", "note": "(centres undefined)", "values": [{"measurement": "inhibition", "setting": "GT1-7 [1]", "result": "Active"}]}
{"smiles": "OC(CNCc1ccccc1)Cn1c2c(c3ccccc31)CCCC2", "note": "(centres undefined)", "values": [{"measurement": "inhibition", "setting": "GT1-7 [1]", "result": "Active"}, {"measurement": "inhibition", "setting": "GT1-7 [3]", "result": 28, "unit": "%"}]}
{"smiles": "Cc1ccccc1CNCC(O)Cn1c2c(c3ccccc31)CCCC2", "note": "(centres undefined)", "values": [{"measurement": "inhibition", "setting": "GT1-7 [1]", "result": "Active"}]}
